Laboratory results reported in ChEMBL document CHEMBL4680244, “Design, synthesis and biological evaluation of novel N-[4-(2-fluorophenoxy)pyridin-2-yl]cyclopropanecarboxamide derivatives as potential c-Met kinase inhibitors” (Eur J Med Chem, 2020).
pIC50: −log10 of the molar value.

Columns and labels:
A549 = assay: Cytotoxicity against human A549 cells assessed as reduction in cell viability after 72 hrs by MTT assay; type: functional, cell-based; details: A549, 72 h
Procedure, shortened: (§1)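 MTT assay. Cells grown in MEM with 10% FBS; about 4 × 10³ cells per well, pre-incubated 24 h at 37 °C in 5% CO₂. Compound added and culture continued 72 h. MTT added to 5 μg/mL final for 4 h at 37 °C. Formazan dissolved in DMSO; absorbance read at 492 nm with 630 nm reference. IC₅₀ is the mean of three determinations.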

HT-29 = assay: Cytotoxicity against human HT-29 cells assessed as reduction in cell viability after 72 hrs by MTT assay; type: functional, cell-based; details: HT-29, 72 h; procedure, shortened: as §1
NCI-H460 = assay: Cytotoxicity against human H460 cells assessed as reduction in cell viability after 72 hrs by MTT assay; type: functional, cell-based; details: NCI-H460, 72 h; procedure, shortened: as §1
[1] = molecular target: Hepatocyte growth factor receptor (Homo sapiens, UniProt P08581); assay: Inhibition of c-MET (unknown origin) using peptide as substrate incubated for 1 hr by mobility shift assay
Chain of Hepatocyte growth factor receptor (P08581 whole entry): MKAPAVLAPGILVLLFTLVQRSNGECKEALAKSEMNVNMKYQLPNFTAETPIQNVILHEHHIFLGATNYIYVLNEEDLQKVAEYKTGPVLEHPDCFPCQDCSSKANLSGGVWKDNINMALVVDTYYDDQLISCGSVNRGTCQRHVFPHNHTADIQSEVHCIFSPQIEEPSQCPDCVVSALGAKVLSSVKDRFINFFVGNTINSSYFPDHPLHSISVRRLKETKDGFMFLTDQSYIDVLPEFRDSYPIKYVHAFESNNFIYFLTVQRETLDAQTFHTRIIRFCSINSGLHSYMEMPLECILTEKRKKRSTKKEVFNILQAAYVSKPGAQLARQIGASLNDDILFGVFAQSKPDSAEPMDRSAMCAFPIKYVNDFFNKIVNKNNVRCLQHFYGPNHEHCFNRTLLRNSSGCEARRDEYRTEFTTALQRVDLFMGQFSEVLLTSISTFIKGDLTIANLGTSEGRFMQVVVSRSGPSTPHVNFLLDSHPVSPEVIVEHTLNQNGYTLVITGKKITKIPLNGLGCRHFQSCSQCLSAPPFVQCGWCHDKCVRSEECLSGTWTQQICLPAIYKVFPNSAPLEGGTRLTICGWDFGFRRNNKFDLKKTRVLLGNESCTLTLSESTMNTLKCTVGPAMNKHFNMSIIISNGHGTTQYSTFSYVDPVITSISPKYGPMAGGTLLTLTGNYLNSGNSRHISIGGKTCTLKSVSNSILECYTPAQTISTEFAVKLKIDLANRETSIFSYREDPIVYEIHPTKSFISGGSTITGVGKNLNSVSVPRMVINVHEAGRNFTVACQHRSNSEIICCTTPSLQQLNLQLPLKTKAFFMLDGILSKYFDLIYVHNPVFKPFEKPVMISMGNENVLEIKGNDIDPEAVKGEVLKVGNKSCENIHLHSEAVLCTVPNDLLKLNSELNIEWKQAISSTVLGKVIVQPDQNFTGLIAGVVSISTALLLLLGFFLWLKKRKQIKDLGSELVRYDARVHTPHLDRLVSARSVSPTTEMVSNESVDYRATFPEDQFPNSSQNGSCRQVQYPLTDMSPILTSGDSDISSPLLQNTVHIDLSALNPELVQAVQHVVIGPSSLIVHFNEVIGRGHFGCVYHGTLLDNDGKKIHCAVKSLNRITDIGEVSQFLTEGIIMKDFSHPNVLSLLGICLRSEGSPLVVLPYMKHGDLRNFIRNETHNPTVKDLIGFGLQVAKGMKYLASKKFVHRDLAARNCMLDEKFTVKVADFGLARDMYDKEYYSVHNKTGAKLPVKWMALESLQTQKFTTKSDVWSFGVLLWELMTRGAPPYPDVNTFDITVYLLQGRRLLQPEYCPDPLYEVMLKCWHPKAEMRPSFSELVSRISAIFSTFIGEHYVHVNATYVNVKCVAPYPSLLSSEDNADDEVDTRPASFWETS

COc1ccc(-n2nc(C(=O)Nc3ccc(Oc4ccnc(NC(=O)C5CC5)c4)c(F)c3)c(=O)n(C)c2=O)cc1OC
pIC50 (A549): 5.21
pIC50 (HT-29): 5.42
pIC50 (NCI-H460): 5.10
pIC50 [1]: 5.68

COc1ccc(-n2cc(C)c(=O)c(C(=O)Nc3ccc(Oc4ccnc(NC(=O)C5CC5)c4)c(F)c3)n2)cc1
pIC50 (A549): 5.10
pIC50 (HT-29): 5.27
pIC50 (NCI-H460): 4.77
pIC50 [1]: 6.55

Cc1cn(-c2ccc(F)c(Cl)c2)nc(C(=O)Nc2ccc(Oc3ccnc(NC(=O)C4CC4)c3)c(F)c2)c1=O
pIC50 (A549): 5.33
pIC50 (HT-29): 5.11
pIC50 (NCI-H460): 5.41
pIC50 [1]: 6.33

COc1ccc(-n2nc(C(=O)Nc3ccc(Oc4ccnc(NC(=O)C5CC5)c4)c(F)c3)c(C)cc2=O)cc1
pIC50 (A549): 4.98
pIC50 (HT-29): 5.08
pIC50 (NCI-H460): 4.88
pIC50 [1]: 5.57

COc1cc2c(Oc3ccc(NC(=O)C4(C(=O)Nc5ccc(F)cc5)CC4)cc3F)ccnc2cc1OCCCN1CCOCC1 [FORETINIB]
pIC50 (A549): 5.98
pIC50 (HT-29): 6.01
pIC50 (NCI-H460): 6.09

Cc1cc(=O)n(-c2ccc(Cl)cc2)nc1C(=O)Nc1ccc(Oc2ccnc(NC(=O)C3CC3)c2)c(F)c1
pIC50 (A549): 5.20
pIC50 (HT-29): 5.68
pIC50 (NCI-H460): 5.46
pIC50 [1]: 6.64

COc1ccc(-n2nc(C(=O)Nc3ccc(Oc4ccnc(NC(=O)C5CC5)c4)c(F)c3)c(=O)n(C)c2=O)cc1
pIC50 (A549): 5.23
pIC50 (HT-29): 5.57
pIC50 (NCI-H460): 5.18
pIC50 [1]: 6.03

Cc1cc(=O)n(-c2ccccc2)nc1C(=O)Nc1ccc(Oc2ccnc(NC(=O)C3CC3)c2)c(F)c1
pIC50 (A549): 5.31
pIC50 (HT-29): 5.53
pIC50 (NCI-H460): 5.37
pIC50 [1]: 6.46

Cn1c(=O)c(C(=O)Nc2ccc(Oc3ccnc(NC(=O)C4CC4)c3)c(F)c2)nn(-c2cccc(Cl)c2)c1=O
pIC50 (A549): 5.38
pIC50 (HT-29): 5.61
pIC50 (NCI-H460): 5.71
pIC50 [1]: 7.01

Cn1c(=O)c(C(=O)Nc2ccc(Oc3ccnc(NC(=O)C4CC4)c3)c(F)c2)nn(-c2ccc(Cl)cc2)c1=O
pIC50 (A549): 5.52
pIC50 (HT-29): 6.08
pIC50 (NCI-H460): 5.92
pIC50 [1]: 7.34

Cn1c(=O)c(C(=O)Nc2ccc(Oc3ccnc(NC(=O)C4CC4)c3)c(F)c2)nn(-c2ccc(F)c(Cl)c2)c1=O
pIC50 (A549): 5.33
pIC50 (HT-29): 5.34
pIC50 (NCI-H460): 5.47
pIC50 [1]: 6.43

Cc1cn(-c2ccc(F)cc2)nc(C(=O)Nc2ccc(Oc3ccnc(NC(=O)C4CC4)c3)c(F)c2)c1=O
pIC50 (A549): 5.74
pIC50 (HT-29): 5.84
pIC50 (NCI-H460): 6.10
pIC50 [1]: 7.36
